Measured values from ChEMBL document CHEMBL1158474, “Focus on the controversial activation of human iNKT cells by 4-deoxy analogue of KRN7000” (J Med Chem, 2009).
Active and inactive are the calls of the source.

Assays:
Mus musculus [1] = assay: Regulation of immune response in C57BL/6J mouse assessed as induction of NKT cell cytokine response-related TNFalpha secretion at 100 ug/kg, ip after 4 hrs by ELISA; assay type: functional, organism-based
How it was run: (§1)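 Mice were given glycolipid ip at 10, 50, 100 or 1000 μg/kg. Cytokine release kinetics (TNF-α, IL-4, IFN-γ) were followed over time after injection, with sampling that included 4 h and 18 h. Groups were compared statistically (P < 0.05 threshold).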

Mus musculus [2] = assay: Regulation of immune response in C57BL/6J mouse assessed as induction of NKT cell cytokine response-related IFN-gamma secretion at 10 to 1000 ug/kg, ip after 2 hrs by ELISA; assay type: functional, organism-based
Mus musculus [3] = assay: Regulation of immune response in C57BL/6J mouse assessed as induction of NKT cell cytokine response-related IFN-gamma secretion at 10 to 1000 ug/kg, ip after 14 hrs by ELISA; assay type: functional, organism-based
iNKT [4] = assay: Effect on immune response in human iNKT cells stimulated by antigen-presenting CD1d-transfected human HeLa cells assessed as induction of TNFalpha release by MTT assay; assay type: functional, cell-based
How it was run: (§2)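 A human Vα24 iNKT cell line was stimulated for 6 h by CD1d-transfected HeLa cells loaded overnight with increasing glycolipid concentrations. Before loading, the glycolipid was solubilized in DMSO for a couple of hours at 37 °C. Supernatant TNF-α was measured by a cellular assay, and IFN-γ and IL-4 by ELISA. Triplicates were run, and one representative of three experiments is shown. EC50 values were given as mean ± SD.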

iNKT [5] = assay: Effect on immune response in human iNKT cells stimulated by antigen-presenting CD1d-transfected human HeLa cells assessed as induction of IFN-gamma release by ELISA; assay type: functional, cell-based; how it was run: as §2
Mus musculus [6] = assay: Regulation of immune response in C57BL/6J mouse assessed as induction of NKT cell cytokine response-related IL2 secretion at 10 to 1000 ug/kg, ip after 2 hrs by ELISA; assay type: functional, organism-based
Mus musculus [7] = assay: Regulation of immune response in C57BL/6J mouse assessed as induction of NKT cell cytokine response-related IL4 secretion at 100 ug/kg, ip after 4 hrs by ELISA; assay type: functional, organism-based; how it was run: as §1
Mus musculus [8] = assay: Regulation of immune response in C57BL/6J mouse assessed as induction of NKT cell cytokine response-related IL2 secretion at 10 to 1000 ug/kg, ip after 14 hrs by ELISA; assay type: functional, organism-based
Mus musculus [9] = assay: Regulation of immune response in C57BL/6J mouse assessed as induction of NKT cell cytokine response-related IFN-gamma secretion at 100 ug/kg, ip after 18 hrs by ELISA; assay type: functional, organism-based; how it was run: as §1
iNKT [10] = assay: Effect on immune response in human iNKT cells stimulated by antigen-presenting CD1d-transfected human HeLa cells assessed as induction of IL4 release by ELISA; assay type: functional, cell-based; how it was run: as §2

CCCCCCCCCCCCCCCCCCCCCCCCCC(=O)N[C@@H](CO[C@H]1O[C@H](CO)[C@H](O)[C@H](O)[C@H]1O)C(O)[C@H](O)CCCCCCCCCCCCCC (single isomer, unassigned) [RGI-7000]
active: Activity (Mus musculus [1]) | Activity (Mus musculus [2]) | Activity (Mus musculus [3]) | Activity (iNKT [5]) | Activity (Mus musculus [6]) | Activity (Mus musculus [7]) | Activity (Mus musculus [8]) | Activity (Mus musculus [9]) | Activity (iNKT [10])
5 nM: EC50 (iNKT [4])
